# The list is not random: actives were taken first. Their share in the collection is about 2.1%.
# M5 PAM – positive allosteric modulators of human muscarinic M5 receptor | P08912 | CHO-K1 hM5, Fluo-8 calcium, ACh EC20 PAM; 0% = ACh EC20, 100% = ACh EC100 | activation, % at 3 µM | 360,000 tested, 0.3% active | AID 624038;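 active = activation above the run cutoff, the mean activation of all test compounds plus 3 SD, cut at about 18% in these data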
#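 System: CHO-K1 cell line with stable human muscarinic M5 receptor expression | Also added: EC20 acetylcholine as agonist stimulus | Compound: One concentration, 3 µM final (nominal) | Timing: Fluo-8 loading 80 min at 37 °C plus 30 min room temperature | Measured by: Fluo-8 calcium dye fluorescence, kinetic read | Read-out basis: % activation, ACh-normalized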
# CHRM1 antagonist – human CHRM1 antagonism. CHO-K1 hM1, Fluo-8 calcium fluorescence, ACh EC80 antagonist. inhibition, % at 3 µM. P11229. 360,000 tested, 1.3% active;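 active = percent inhibition above its own plate's cutoff, namely the mean of that plate's compound wells plus 3 SD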;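 note: peak over basal fluorescence ratio during 140 s after agonist addition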
# Target sequence (P11229 whole entry, looked up): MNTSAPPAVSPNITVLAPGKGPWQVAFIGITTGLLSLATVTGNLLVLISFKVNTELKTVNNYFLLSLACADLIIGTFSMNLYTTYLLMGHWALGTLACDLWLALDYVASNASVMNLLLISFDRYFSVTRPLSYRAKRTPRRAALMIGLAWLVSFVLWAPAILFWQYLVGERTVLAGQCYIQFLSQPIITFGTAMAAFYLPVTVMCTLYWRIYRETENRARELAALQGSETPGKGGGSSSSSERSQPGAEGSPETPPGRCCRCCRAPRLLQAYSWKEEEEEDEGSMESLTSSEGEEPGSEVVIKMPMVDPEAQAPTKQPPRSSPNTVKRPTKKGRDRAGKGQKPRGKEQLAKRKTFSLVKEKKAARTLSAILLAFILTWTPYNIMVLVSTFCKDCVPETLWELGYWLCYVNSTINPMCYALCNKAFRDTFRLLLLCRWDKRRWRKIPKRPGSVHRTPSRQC
# M1 ag – human M1 muscarinic receptor agonism | P11229 | CHO-K1 hM1, Fluo-8 calcium fluorescence, agonist mode; 0% DMSO, 100% acetylcholine EC100 | activation, % at 3 µM | 360,000 tested, 0.33% active;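 active = activation above the run's mean compound activation plus 3 SD, cut at about 16% in these data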;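 note: peak over basal fluorescence ratio within a 140 s kinetic read after compound addition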
# CHRM1 PAM – human CHRM1 positive allosteric modulation; P11229; CHO-K1 hM1, Fluo-8 calcium fluorescence, ACh EC20; 0% = ACh EC20, 100% = maximal ACh; activation, % at 3 µM; 360,000 tested, 0.088% active; in the data active = activation above about 19%, passing the limit was not always enough
# CHRM5 antagonist – blocks acetylcholine activation of human M5 receptor | P08912 | 360,000 tested, 0.59% active | AID 624040 | CHO-hM5 cells, Fluo-8 calcium fluorescence, ACh EC80 | inhibition, % at 3 µM;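 active = inhibition above a per-plate cutoff, the mean of that plate's test compounds plus 3 SD, cut at about 27% in these data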
# CHRM5 agonist – CHRM5 agonism in calcium assay | activation, % at 3 µM | 360,000 tested, 0.19% active | AID 624037 | P08912 | CHO-K1 hM5 cells, Fluo-8 calcium fluorescence; 0% DMSO wells, 100% maximal acetylcholine response;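 active = activation above the run's mean over test compounds plus 3 SD, cut at about 23% in these data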;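 note: signal is peak over basal fluorescence ratio across the kinetic read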
# Numbers stand for hits; - = inactive; . = no result given.
SMILES,M5 PAM,CHRM1 antagonist,M1 ag,CHRM1 PAM,CHRM5 antagonist,CHRM5 agonist
CN1CCCC1CCOC(C)(c1ccccc1)c1ccc(Cl)cc1 (configuration not stated),-,.,.,.,98,-
CC(=O)Nc1ccc(Cl)c(C(N)=O)c1,-,-,-,-,-,-
CCOc1cc(C2C(C#N)=C(N)OC3=C2C(=O)CC(C)(C)C3)cc([N+](=O)[O-])c1O (configuration not stated),-,-,-,-,-,-
CCCC(O)(c1ccc(Cl)cc1)C(CN1CCOCC1)c1ccccc1 (configuration not stated),-,60.9,-,-,-,-
Cc1ccc(NC(=O)C2CCN(S(=O)(=O)c3ccc(F)cc3)CC2)cc1,-,-,-,-,-,-
O=C(Nc1ccccc1F)c1c[nH]c(=O)[nH]c1=O,-,40,-,-,-,-
CC(=O)c1c(C)[nH]c(C(=O)N2CCCC(C)C2)c1C (configuration not stated),-,-,-,-,-,-
C=Cc1ccc(C(=O)N2CCCC(Nc3ccc4c(c3)OCCO4)C2)cc1 (configuration not stated),-,-,-,-,-,-
COC(=O)c1sccc1NC(=O)Nc1cc(C)cc(C)c1,-,-,-,-,28.9,-
O=C(NCCN1CCC(Cc2ccccc2)CC1)C1CCN(S(=O)(=O)N2CCC3(CC2)OCCO3)CC1,-,-,-,-,-,-
COc1ccc(C(=O)C2CCCN(Cc3ccc4nonc4c3)C2)cc1F (configuration not stated),-,-,-,-,-,-
COc1ccc(NS(=O)(=O)c2cccc(C(=O)NCc3ccccc3CN3CCOCC3)c2)cc1,-,-,23,-,-,-
COc1ccc(C(CNC(=O)c2cccc(S(=O)(=O)Nc3ccc(F)cc3)c2)N2CCCC2)cc1 (configuration not stated),-,-,-,-,-,-
COc1ccc(-c2ccc(=O)n(CC(=O)Nc3cccc(O)c3)n2)cc1OC,-,-,-,-,-,-
NC(=O)C[N+]1(CC#CC(O)(c2ccccc2)c2ccccc2)CCCC1,-,92,-,-,34,-
O=C1c2ccccc2C(=O)N1CCCCSc1nnc(-c2ccc(OC(F)F)cc2)o1,-,-,-,-,-,-
COCCCNC(=S)Nc1cc(C)c(C)cc1C,-,62,-,-,-,-
CC(C)Cn1c(N)c(C(=O)COC(=O)c2c(O)c(Cl)cc(Cl)c2Cl)c(=O)n(C)c1=O,-,-,-,28,-,-
O=C1OCCN/C1=C\C(=O)c1ccc(Cl)cc1,-,-,-,-,-,-
CCSc1nc2sc3c(c2c(=O)n1-c1ccccc1)CCN(C)C3,-,-,-,-,-,-
Cc1[nH]c2ccccc2c1CCNS(=O)(=O)c1ccc(S(N)(=O)=O)cc1,-,-,-,-,-,-
CCN(CC)S(=O)(=O)c1ccc(O)c(NC(=O)c2cc(-c3cc(OC)c(OC)c(OC)c3)nc3ccccc23)c1,-,29.2,-,-,-,-
O=C(O)C1CCCN1S(=O)(=O)c1ccc(Cl)cc1 (configuration not stated),-,-,-,-,-,-
COc1ccc(CN2CCN(Cc3cccc(Oc4ccccc4)c3)CC2)c(OC)c1OC,-,44,-,-,35,-
O=C(Nc1ccon1)c1cccc(S(=O)(=O)N2CCCCC2)c1,-,-,-,-,-,-
CCc1nc2ccc(C(=O)N3CCCCC3)cn2c1N(C)CCCc1ccccc1,-,68.7,-,-,-,-
Cc1ccc(S(=O)(=O)N2CCCC2C(=O)NCc2ccccc2Cl)cc1 (configuration not stated),19,-,-,-,-,-
COc1ccc(NC(=O)CN(C)C(=O)c2cccc(S(=O)(=O)N3CCN(c4ccc(F)cc4)CC3)c2)cc1,-,-,-,-,30,-
COc1ccccc1-[n+]1c(C)cc(/C=C2\Sc3ccccc3N2C)cc1C,-,83,36,-,53,-
CCOC(=O)C1CCN(Cc2ccc(OCc3ccccc3)cc2)CC1,-,49,-,-,-,-
